These results are taken from PubChem BioAssay.

Broadly, the inhibition is the relative decrease from the control value, in per cent.

The nature of assay [1]: inhibitors of TNFa-induced NFkB p65 translocation, primary screen, imaging, HUVEC, MLSMR starter and 10KST1 sets (AID 438;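 active means inhibition above 20% together with a positive visual image hit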;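 further: compound added about 3h40 before a 20 min TNFalpha stimulation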;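 on inhibition: signal is the nuclear over cytoplasmic p65 intensity ratio per well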). Conditions: HUVEC TNFa-induced p65 nuclear translocation; cell count: measured here: nuclei count (cytotoxicity indicator), at 2.08 µM; inhibition: at 2 µM, stronger effect = higher value, 0% TNFa-plus-vehicle, 100% no-TNFa wells.
A short description of assay [2]: inhibitors of mutant huntingtin aggregation, primary screen, imaging, exon1htt(103Q)mCFP cells, high-content imaging (AID 483;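 active means visual image review flags a hit and inhibition of aggregation exceeds 20%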;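 further: compound exposure lasted 3 days before fixation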;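 on nuclei count: percent of the per-plate median nuclei count of sample wells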). Conditions: exon1htt(103Q)mCFP cell line, aggregate imaging, at 2 µM; inhibition of aggregation: stronger effect = higher value; nuclei count: measured here: cell count, toxicity.
Assay [3] can be described thus: inhibitors of E-selectin induction by TNFa, primary screen, imaging, HUVEC, immunofluorescence, MLSMR starter and 10KST1 sets (AID 487;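 active means visually confirmed hit in the image check and inhibition above 20%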;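 on inhibition: signal is fraction of cell area covered by stained E-selectin grains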;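 on nuclei count: 100% = median nuclei count of all wells on the same plate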). Conditions: HUVEC TNFalpha-induced E-selectin immunofluorescence imaging, at 2 µM; inhibition: stronger effect = higher value; nuclei count: measured here: cell number, toxicity.
The target in assay [4] is Voltage-gated potassium channel subunit beta-2 (Rattus norvegicus) (UniProt P62483). The assay can be described thus: KvBeta enzyme negative modulators, primary screen, biochemical, NADPH fluorescence (AID 622;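 active means fluorescence slope higher than the sample average by over 3 SD, cut at about -0.22 in these data, passing the limit was not always enough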;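 further: slope of raw intensity against log time taken from 70 to 1610 s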). The note with it: recombinant KvBeta, 4-cyanobenzaldehyde reduction, at 10 µM, stronger effect = higher value.
Sequence of Voltage-gated potassium channel subunit beta-2 (Rattus norvegicus) (P62483 whole entry, looked up): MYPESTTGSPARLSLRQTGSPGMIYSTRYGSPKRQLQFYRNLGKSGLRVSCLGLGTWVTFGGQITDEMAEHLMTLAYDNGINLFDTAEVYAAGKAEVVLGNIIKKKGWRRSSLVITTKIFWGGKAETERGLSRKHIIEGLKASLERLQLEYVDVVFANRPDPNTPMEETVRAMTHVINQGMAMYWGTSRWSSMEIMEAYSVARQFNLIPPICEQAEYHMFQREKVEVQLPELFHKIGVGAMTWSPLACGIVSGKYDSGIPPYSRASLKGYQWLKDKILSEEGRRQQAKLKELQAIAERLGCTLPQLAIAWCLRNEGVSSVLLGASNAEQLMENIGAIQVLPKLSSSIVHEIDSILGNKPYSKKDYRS
Assay [5] has the same target. The assay can be described thus: KvBeta positive modulators, primary screen, biochemical, NADPH fluorescence (AID 623;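 active means NADPH fluorescence slope more negative than the mean of all samples by about 3 SD, 99.7% confidence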;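 further: fluorescence intensity change per second fitted from 20 to 320 s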). Conditions: Recombinant KvBeta, NADPH fluorescence decrease slope, 10 min; at 10 µM; stronger effect = lower value.
The target in assay [6] is Muscarinic acetylcholine receptor M4 (Homo sapiens) (UniProt P08173). Briefly: compounds altering M4/GIRK thallium flux, either direction, primary screen, M4 allosteric agonist project, cell-based, HEK293 M4/GIRK, BTC-AM (AID 625).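 Further: thallium influx through GIRK channels coupled to M4 in HEK293 cells with BTC-AM dye.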 The note with it: at 10 µM, actives lie on both sides. The essentials: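 Assay system: HEK293 cells with M4 receptor and GIRK channels / Controls: carbachol and DMSO controls / Schedule: 1 h dye loading, 2 min kinetic read / Technique: kinetic fluorescence with BTC-AM dye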
Sequence of Muscarinic acetylcholine receptor M4 (Homo sapiens) (P08173 whole entry, looked up): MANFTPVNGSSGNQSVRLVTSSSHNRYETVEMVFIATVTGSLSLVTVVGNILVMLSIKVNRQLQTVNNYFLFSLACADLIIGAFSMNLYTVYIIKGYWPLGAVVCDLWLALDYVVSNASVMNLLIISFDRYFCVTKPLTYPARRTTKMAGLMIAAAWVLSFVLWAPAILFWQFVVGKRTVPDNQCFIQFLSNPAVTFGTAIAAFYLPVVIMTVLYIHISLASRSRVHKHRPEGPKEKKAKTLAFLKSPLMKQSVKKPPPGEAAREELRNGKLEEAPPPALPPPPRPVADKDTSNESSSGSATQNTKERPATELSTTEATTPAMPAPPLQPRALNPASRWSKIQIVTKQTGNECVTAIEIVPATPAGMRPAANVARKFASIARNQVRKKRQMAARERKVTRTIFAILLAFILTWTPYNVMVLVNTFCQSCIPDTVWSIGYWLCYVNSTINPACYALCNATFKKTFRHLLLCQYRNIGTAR

A short description of assay [7]: inhibitors of Sendai virus-induced IRF3 signaling, primary screen, TLR/RLR signaling modifier project, cell-based, Sendai virus stimulus, luciferase, 10K MLSCN set (AID 602276;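 active means inhibition at or above 50% at 10 µM; inactive means inhibition below 50%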;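 further: firefly luciferase from ISG56 promoter only with Renilla not read in this screen; 0% = Sendai virus plus DMSO and 100% = medium plus DMSO without virus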). The note with it: HEK293 RL24 IRF3 luciferase reporter, at 10 µM, stronger effect = higher value.
The nature of assay [8]: inhibitors of poly I:C-induced TLR3 signaling, primary screen, cell-based, poly I:C stimulus, luciferase, 10K MLSCN set (AID 602277;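 active means inhibition of the reporter signal at or above 50%; inactive means inhibition below 50%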). Conditions: HEK293-TLR3 RL24 IRF3 luciferase reporter, at 10 µM, stronger effect = higher value.

Calls of active or inactive are those of the source.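 How the source made its calls, unless noted: active means fluorescence slope after compound addition differing from the mean of all tested samples at 99.7% confidence, mostly higher but some lower; inactive means the rest.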

Regarding `CCOC(=O)N1CCN(C(=O)Nc2ccc(Cl)cc2)CC1`, the cell count in assay [1] was 356. For the same compound, the inhibition in assay [1] was -3.2% (inactive); in assay [3] it was 21.3% (inactive); in assay [7], 10.8% (inactive); in assay [8], 3.42% (inactive). The inhibition of aggregation in assay [2] was 10.6% (inactive). Further, the nuclei count in assay [2] was 99.4%; in assay [3] it was 103%. In addition, the fluorescence slope was -0.462 (inactive) in assay [4] and 0.00495 (inactive) in assay [6]. Further, the NADPH fluorescence slope in assay [5] is -4.1e-05 (inactive).

As to `CCSCCC(NC1=CC(=O)CC(C)(C)C1)C(=O)O` (stereo not drawn), the cell count in assay [1] was found to be 353. In addition, the inhibition in assay [1] was 9.3% (inactive); in assay [3], -77.8% (inactive); in assay [7] it was -16.8% (inactive); in assay [8], 98.7% (active). For the same compound, the inhibition of aggregation in assay [2] is 13.5% (inactive). Besides, the nuclei count in assay [2] turned out to be 98%; in assay [3], 94.9%. Also, the values for the fluorescence slope in assay [4] and in assay [6] were -0.566 (inactive) and 0.00496 (inactive), respectively. In addition, the NADPH fluorescence slope in assay [5] is -6.6e-05 (inactive).

Regarding `CC(CN1CCOCC1)(NS(=O)(=O)c1ccccc1)c1ccccc1` (stereo not drawn), in assay [1], the cell count stood at 460. Further, the inhibition is -12% (inactive) in assay [1], 8% (inactive) in assay [3], 4.38% (inactive) in assay [7] and 7.26% (inactive) in assay [8]. Further, the inhibition of aggregation in assay [2] is 10.4% (inactive). Further, the nuclei count in assay [2] came to 85.8%; in assay [3], 111%. The values for the fluorescence slope in assay [4] and in assay [6] were -0.576 (inactive) and 0.00534 (inactive), respectively. Besides, the NADPH fluorescence slope in assay [5] is -4.5e-06 (inactive).

As for `Cc1cc2c(=O)n(CC(=O)N3CCN(c4ccccc4)CC3)cnc2s1`, the cell count in assay [1] came to 632. The inhibition in assay [1] is -22.3% (inactive); in assay [3], 2.7% (inactive); in assay [7], 7.52% (inactive); in assay [8], 14.5% (inactive). In addition, the inhibition of aggregation in assay [2] is 0.5% (inactive). In addition, the values for the nuclei count in assay [2] and in assay [3] were 105% and 94.9%, respectively. The fluorescence slope in assay [4] was -0.595 (inactive); in assay [6] it was 0.0045 (inactive). For the same compound, the NADPH fluorescence slope in assay [5] was 1.9e-06 (inactive).

`CCOC(=O)c1ccc(Oc2nc(NC)nc(OC)n2)cc1`: in assay [1], the cell count worked out at 635. Further, the inhibition in assay [1] is 6.8% (inactive); in assay [3] it was -41.5% (inactive); in assay [7], -7.27% (inactive); in assay [8], 18.3% (inactive). Further, in assay [2], the inhibition of aggregation was -13.2% (inactive). Also, the nuclei count in assay [2] came out at 98.2%; in assay [3], 110%. The fluorescence slope in assay [4] is -0.295 (inactive); in assay [6], 0.00677 (inactive). Further, the NADPH fluorescence slope in assay [5] was -1.6e-06 (inactive).

`Cc1ccc(S(=O)(=O)NCC2CCC(C(=O)NCCCN3CCOCC3)CC2)cc1` (stereo not drawn): in assay [1], the cell count was 305. In addition, the inhibition in assay [1] is 1.9% (inactive); in assay [3], -24.4% (inactive); in assay [7] it was 13% (inactive); in assay [8] it was 22.2% (inactive). Also, the inhibition of aggregation in assay [2] is 26.8% (inactive). Also, the nuclei count in assay [2] came out at 80.7%; in assay [3] it was 112%. Further, the results for the fluorescence slope in assay [4] and in assay [6] were -0.564 (inactive) and 0.00513 (inactive), respectively. For the same compound, the NADPH fluorescence slope in assay [5] was -0.000104 (inactive).

As to `O=C(Cn1cnc2c(oc3ccccc32)c1=O)N1CCN(c2ccccc2)CC1`, the cell count in assay [1] is 648. The inhibition was 10.8% (inactive) in assay [1], -78% (inactive) in assay [3], 10.1% (inactive) in assay [7] and 17.4% (inactive) in assay [8]. Moreover, the inhibition of aggregation in assay [2] is 34.2% (inactive). For the same compound, the nuclei count is 95% in assay [2] and 84.4% in assay [3]. The fluorescence slope in assay [4] was -0.493 (inactive); in assay [6] it was 0.00654 (inactive). Further, the NADPH fluorescence slope in assay [5] is 1.3e-05 (inactive).

As for `CCOC(=O)CCC(=O)c1c(C)oc2ccc(OC)cc12`, the cell count in assay [1] was 447. Further, the inhibition in assay [1] is -6.3% (inactive); in assay [3], 46.7% (inactive); in assay [7], -14.6% (inactive); in assay [8] it was -30.6% (inactive). Besides, the inhibition of aggregation in assay [2] was 4.8% (inactive). The results for the nuclei count in assay [2] and in assay [3] were 98.5% and 118%, respectively. Also, the fluorescence slope was -0.583 (inactive) in assay [4] and 0.00919 (inactive) in assay [6]. For the same compound, in assay [5], the NADPH fluorescence slope is 4e-05 (inactive).
